Series [1] concerns Rattus norvegicus. In words: Neuromuscular blocking activity in Wistar rat tibialis muscle assessed as reduction in electrically-induced twitches by measuring time required for 50% blockage at 100 mg/kg, ip. It counts as functional. The procedure, abridged:
(§1)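 Male Wistar rats (250 g, N = 4-8 per group) anaesthetized with urethane (25% in water, 1.25 g/kg i.p.). Tracheal cannula with artificial room-air ventilation at 90 breaths/min, 20 c.c./kg. Rectal temperature held at 37 ± 1 °C. Tibialis twitch tension is expressed as % of pre-drug amplitude. Drug is given i.p. in DMSO or water, 1-100 mg/kg; ED50 and 90%-depression dose derived; mean ± S.E.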

In series [2] the test system is Gallus gallus. In words: Neuromuscular blocking activity in ip dosed chicks assessed as induction of spastic paralysis. The format is functional. The procedure, abridged:
(§2)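 4-day-old chicks (50 g) receive a single submaximal dose i.p., taken from the rat twitch study (0.15 mmol/kg). The type of paralysis, flaccid or spastic, is noted. The onset of head drop and of complete paralysis is timed after administration. Atracurium and succinylcholine serve as positive controls.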

For series [3], the system named is Gallus gallus. Briefly: Neuromuscular blocking activity in chicks assessed as induction of spastic paralysis by measuring time of onset of muscle relaxation at 0.15 mmol/Kg, ip administered as single dose. The format is functional. An outline of the steps: as §2
Series [4] concerns Rattus norvegicus. Briefly: Neuromuscular blocking activity in Wistar rat tibialis muscle assessed as reduction in electrically induced twitches at 100 mg/kg, ip in presence of physostigmine. The format is functional, organism-based.
Series [5] concerns Rattus norvegicus. Briefly: Neuromuscular blocking activity in Wistar rat tibialis muscle assessed as reduction in tetanus stimulated muscle twitches at 100 mg/kg, ip. The format is functional, organism-based. An outline of the steps:
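Male Wistar rats (250 g, N = 4-8 per group) anaesthetised with urethane (1.25 g/kg i.p.), tracheally cannulated and ventilated with room air at 90 breaths/min. Tibialis twitch tension recorded with body temperature kept at 37 ± 1 °C. Tetanus given at 30 Hz for 5-10 s. Drug given i.p. in DMSO or water at 1-100 mg/kg. Twitches expressed as % of pre-drug amplitude.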

Series [6] concerns Rattus norvegicus. In words: Neuromuscular blocking activity in Wistar rat tibialis muscle assessed as reduction in electrically-induced twitches by measuring time of onset at 100 mg/kg, ip. The format is functional. The procedure, abridged:
as §1

Series [7] relates to Rattus norvegicus. Briefly: Neuromuscular blocking activity in against electrically-induced twitches in Wistar rat tibialis muscle assessed as time duration of muscle block at 100 mg/kg, ip. It counts as functional. An outline of the steps: as §1
Series [8] deals with Rattus norvegicus. Briefly: Neuromuscular blocking activity in ip dosed Wistar rat tibialis muscle assessed as reduction in electrically-induced twitches. The format is functional. An outline of the steps: as §1
Series [9] relates to Rattus norvegicus. Briefly: Neuromuscular blocking activity in Wistar rat tibialis muscle assessed as reduction in electrically-induced twitches by measuring time required for 90% blockage at 100 mg/kg, ip. The format is functional. The procedure, abridged:
as §1

Series [10] relates to Rattus norvegicus. In words: Reversal of neuromuscular blocking activity against electrically induced twitches in Wistar rat tibialis muscle at 100 mg/kg, ip in presence of physostigmine relative to control. It counts as functional.
The subject of series [11] is Gallus gallus. Briefly: Neuromuscular blocking activity in ip dosed chicks assessed as induction of flaccid paralysis. It counts as functional. An outline of the steps:
as §2

Series [12] deals with Gallus gallus. Briefly: Neuromuscular blocking activity in chicks assessed as induction of flaccid paralysis by measuring time of onset of muscle relaxation at 0.15 mmol/Kg, ip administered as single dose. The format is functional. The procedure, abridged:
as §2

The subject of series [13] is Rattus norvegicus. Briefly: Reversal of neuromuscular blocking activity in Wistar rat tibialis muscle assessed as time of onset of reversal at 100 mg/kg, ip in presence of physostigmine. It counts as functional.
Series [14] deals with Gallus gallus. Briefly: Neuromuscular blocking activity in chicks assessed as induction of flaccid paralysis by measuring time of onset of head drop at 0.15 mmol/Kg, ip administered as single dose. The format is functional. The procedure, abridged: as §2
Series [15] can be described thus: Toxicity in ip dosed mouse measured for 72 hrs. It counts as organism-based. As to conditions: in vivo. An outline of the steps: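 Male mice, grouped, given i.p. doses of 0.1-5 mmol/kg. Observed continuously for 6 h, then kept under observation for 72 h, with behavioural changes and deaths recorded. Percentage death per dose converted to probits to derive the LD50.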

As a reminder, the ED50 is the dose that gives a 50% effect, or the effect in half of the subjects. The term LD50 denotes the dose at which mortality reaches 50%.

Calls of active or inactive are those of the source. No cut-off for these calls is given here.

For `C[N+](C)(C)CCOC(=O)CCC(=O)OCC[N+](C)(C)C.[Cl-].[Cl-]` [SUCCINYLCHOLINE CHLORIDE], the Time was 3 min in the series on Rattus norvegicus [1]; 0.5 min with Gallus gallus [3]; 2 min with Rattus norvegicus [6]; 20 min with Rattus norvegicus [7]; 5 min in the series with Rattus norvegicus [9]. In addition, the 50% effective dose (ED50) in the series with Gallus gallus [2] and with Rattus norvegicus [8] was 30 µmol/kg throughout. Besides, the result with Rattus norvegicus [4] and in the series on Rattus norvegicus [5] was inactive.

Take `COc1ccc(CC2c3cc(OC)c(OC)cc3CC[N+]2(C)CCC(=O)OCCCCCOC(=O)CC[N+]2(C)CCc3cc(OC)c(OC)cc3C2Cc2ccc(OC)c(OC)c2)cc1OC.O=S(=O)([O-])c1ccccc1.O=S(=O)([O-])c1ccccc1` (configuration not stated) [ATRACURIUM BESYLATE]: the Time is 8 min with Rattus norvegicus [1]; 10 min in the series on Gallus gallus [12]; 2 min with Rattus norvegicus [13]; 5 min in the series on Rattus norvegicus [6]; 5 min in the series with Gallus gallus [14]; 30 min in the series with Rattus norvegicus [7]. Also, the Time in the series on Rattus norvegicus [9] turned out to be 12 min. Further, the Activity in the series on Rattus norvegicus [10] stood at 100%. For the same molecule, the ED50 in the series with Gallus gallus [11] and in the series with Rattus norvegicus [8] was 16 µmol/kg throughout. In addition, the result in the series with Rattus norvegicus [5] was Active.

In the case of `O=C1CCCN2N=C(c3ccc(Br)cc3)SC2=N1`, the LD50 at 72 h in series [15] came out at 195 mg/kg. Moreover, the Time with Rattus norvegicus [1] came out at 7 min; in the series with Gallus gallus [12] it was 1 min; in the series on Rattus norvegicus [13], 1 min; in the series on Rattus norvegicus [6] it was 3 min; in the series with Gallus gallus [14], 0.25 min; in the series with Rattus norvegicus [7], 70 min. For the same molecule, in the series with Rattus norvegicus [9], the Time is recorded as 10 min. In the series on Rattus norvegicus [10], the Activity came out at 100%. Further, the ED50 in the series on Gallus gallus [11] and with Rattus norvegicus [8] was 150 µmol/kg in each case. In addition, in the series with Rattus norvegicus [5], the result was Active.

Regarding `O=C1CCCN2N=C(c3ccc(F)cc3)SC2=N1`, the Time amounted to 18 min with Rattus norvegicus [1]; 15 min in the series with Gallus gallus [12]; 10 min in the series on Rattus norvegicus [6]; 11 min with Gallus gallus [14]; 110 min in the series with Rattus norvegicus [7]; 28 min in the series with Rattus norvegicus [9]. Besides, the median effective dose (ED50) in the series with Gallus gallus [11] came out at 300 µmol/kg; in the series on Rattus norvegicus [8] it was 360 µmol/kg. For the same molecule, the outcome with Rattus norvegicus [4] was inactive. Besides, the result in the series with Rattus norvegicus [5] was Active.

The record behind these values is ChEMBL document CHEMBL5244203, “Thiadiazolodiazepine analogues as a new class of neuromuscular blocking agents: Synthesis, biological evaluation and molecular modeling study” (Eur J Med Chem, 2017).
